Bioassay records deposited in PubChem by Johns Hopkins Ion Channel Center.
An excerpt weighted towards active compounds, which were near 2.3% of everything screened.
TRPC4 agonist: opens the mouse TRPC4 cation channel. Q9QUQ5. HEK293 TRPC4beta/mu-opioid, Fluo4 calcium fluorescence; hits give high values. B-score at 10 µM. actives 0.49% (n = 310,000);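 active = B-score above 5 SD of library B-scores, and initial fluorescence ratio not above library mean plus 5 SD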;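 also: positive B-score marks a calcium rise read as TRPC4 activation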
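Technique: kinetic Fluo4 calcium fluorescence; Test system: TRPC4beta and mu-opioid receptor HEK293 stable cells; Measure: B-scored integrated calcium fluorescence ratio; Benchmarks: low control buffer alone, high control maximal DAMGO; Schedule: 45 min room-temperature Fluo4 loading, 110 s read.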
TRPC6 act: mouse TRPC6 channel activation. B-score at 10 µM. HEK293-TRPC6 membrane potential dye fluorescence; hits give high values. actives 0.13% (n = 310,000). Q61143;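 active = B-score of the integrated fluorescence ratio above library mean plus 3 SD, and starting fluorescence ratio within library mean plus 5 SD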;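 also: higher score means more depolarization so channel activation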
Target sequence (Q61143 whole entry, looked up): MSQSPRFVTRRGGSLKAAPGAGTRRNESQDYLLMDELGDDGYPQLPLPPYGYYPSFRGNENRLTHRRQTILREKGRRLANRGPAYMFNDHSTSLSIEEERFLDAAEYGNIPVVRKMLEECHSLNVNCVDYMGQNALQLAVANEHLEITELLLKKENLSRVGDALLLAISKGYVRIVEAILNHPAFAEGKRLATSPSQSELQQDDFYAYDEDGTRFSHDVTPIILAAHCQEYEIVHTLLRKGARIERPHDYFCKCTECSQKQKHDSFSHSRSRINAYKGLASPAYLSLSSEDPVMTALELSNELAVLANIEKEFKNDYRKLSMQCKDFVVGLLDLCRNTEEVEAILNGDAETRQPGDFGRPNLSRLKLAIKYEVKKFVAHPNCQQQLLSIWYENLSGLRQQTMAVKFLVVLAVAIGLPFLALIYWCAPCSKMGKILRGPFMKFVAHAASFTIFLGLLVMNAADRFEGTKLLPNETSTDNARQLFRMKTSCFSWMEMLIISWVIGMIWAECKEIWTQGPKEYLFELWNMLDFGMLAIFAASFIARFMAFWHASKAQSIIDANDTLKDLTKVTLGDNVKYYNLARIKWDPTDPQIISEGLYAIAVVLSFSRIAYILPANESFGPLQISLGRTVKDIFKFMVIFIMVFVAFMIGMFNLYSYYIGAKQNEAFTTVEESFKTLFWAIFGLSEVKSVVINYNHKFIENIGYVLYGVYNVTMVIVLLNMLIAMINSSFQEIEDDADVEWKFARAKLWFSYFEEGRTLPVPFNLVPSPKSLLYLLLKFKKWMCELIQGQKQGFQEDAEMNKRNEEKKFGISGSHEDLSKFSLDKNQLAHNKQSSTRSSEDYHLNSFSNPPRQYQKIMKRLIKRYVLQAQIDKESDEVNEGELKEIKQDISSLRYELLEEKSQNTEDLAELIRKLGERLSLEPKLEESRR
TRPC4 potent: TRPC4 (mouse) allosteric potentiation | HEK293 TRPC4beta/mu-opioid, DAMGO EC20, Fluo-4 Ca2+ flux; hits give high values | actives 0.42% (n = 310,000) | B-score at 10 µM | AID 2227;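 active = B-score of calcium response area above 5 SD of library B-scores, with initial fluorescence ratio within 5 SD of library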;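 also: B-score of integrated fluorescence ratio over time as area under calcium response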
TRPC4 inh: TRPC4 (mouse) channel inhibition; Q9QUQ5; HEK293 TRPC4beta/mu-opioid, DAMGO-evoked Fluo4 calcium flux; hits give low values; B-score at 10 µM; actives 0.39% (n = 300,000); AID 2247;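 active = B-score over 3 SD under the library average, no early fluorescence shift, positive overall ratio signal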
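Assay system: HEK293 cells with stable TRPC4beta plus mu-opioid receptor expression; Probe or stimulus: DAMGO in two steps, submaximal then maximal; Dosing: single-point compound dosing; Measured by: Fluo4 calcium-dye fluorescence, kinetic read; Read-out basis: B score from integrated Fluo4 fluorescence ratio.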
TRPC6 inhibitor: mouse TRPC6 channel inhibition; Q61143; HEK293-TRPC6, membrane potential dye, ACh-evoked depolarization; hits give low values; B-score at 10 µM; actives 1.1% (n = 310,000);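 active = B-score under library mean minus 3 SD, initial fluorescence not abnormally high, positive integrated signal ratio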;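 also: B-score derived from integrated fluorescence ratio over the kinetic read; more negative B-score means stronger inhibition of depolarization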
TRPC4 sel inh 2: second selectivity test of TRPC6 inhibitors: effect on mouse TRPC4; shares compounds with TRPC6 inhibitor; HEK293 TRPC4/MOR, membrane potential dye fluorescence; channel activated by saturating DAMGO dose; inhibition, % at 10 µM; actives 42% (n = 920);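 active = compounds whose fluorescence signal differed from control wells by over 3 SD, either direction, in both duplicate plates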
TRPC4 spec: tests whether TRPC6 inhibitors also affect mouse TRPC4; shares compounds with TRPC6 inhibitor; HEK293 TRPC4/mu-opioid, membrane potential fluorescence; activity change, negative = inhibition, % at 10 µM; actives 61% (n = 920);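 active = rise or fall in signal beyond 3 SD of buffer-only wells in both replicate plates, either sign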;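 also: integrated kinetic ratio of fluorescence range over baseline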
HEK293 MPD ctr 2-1: second counter-screen for TRPC6 inhibitors: parental HEK293 cells. parental HEK293 membrane potential dye fluorescence; maximal acetylcholine challenge after compound addition. AID 2779. signal change vs control, % at 10 µM. shares compounds with TRPC6 inhibitor. actives 31% (n = 920);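 active = membrane potential signal moving either way by over 3 SD of the maximum-effect control, in both duplicate plates, meaning non-specific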
HEK293 MPD ctr-1: counter-screen for TRPC6 inhibitors: effect in parental HEK293 cells. shares compounds with TRPC6 inhibitor. parental HEK293 membrane potential dye fluorescence. membrane potential signal change, % at 10 µM. actives 60% (n = 920);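 active = membrane potential signal shifting up or down by more than 3 SD of buffer-only wells, on both duplicate plates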
HEK293 MPD ctr-2: counter-screen for TRPC6 modulators: effect in parental HEK293 cells | membrane potential dye fluorescence | membrane potential signal change, % at 10 µM | AID 488924 | shares compounds with TRPC6 inhibitor | actives 51% (n = 2,400);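 active = membrane potential signal moves up or down beyond 5 SD from buffer-only wells, on both duplicate plates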
HEK293 MPD ctr 2-2: second check of TRPC6 modulator effects in parental HEK293 cells | shares compounds with TRPC6 inhibitor | membrane potential dye fluorescence; after compound, maximal acetylcholine stimulation | inhibition, % at 10 µM | actives 14% (n = 2,400);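 active = membrane potential signal drops by more than 5 SD from the mean control signal, in both duplicate plates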;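 also: plate controls were acetylcholine ECmax control wells for no effect and buffer only wells for full effect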
TRPC4/MOR mod: selectivity of TRPC6 modulators against mouse TRPC4. shares compounds with TRPC6 inhibitor. HEK293 TRPC4/mu-opioid, membrane potential fluorescence. percent change from control (negative = decrease, positive = increase), % at 10 µM. actives 69% (n = 2,400);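 active = membrane potential signal moved up or down beyond 5 SD of buffer control wells, in both duplicate plates, actives on both sides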;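 also: plate controls were assay buffer wells for no effect and DAMGO maximal-effect wells for full effect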
TRPC4 ctr inh 2: mouse TRPC4 off-target activity of TRPC6 modulators, second screen. inhibition, % at 10 µM. actives 55% (n = 2,400). shares compounds with TRPC6 inhibitor. HEK293 TRPC4/mu-opioid, membrane potential dye fluorescence; stimulated with maximal-effect DAMGO. AID 488928;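 active = drop in membrane potential signal beyond 5 SD of the control wells in both duplicate plates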;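 also: TRPC4 counter screen for TRPC6 hits run under conditions tuned for TRPC6 not TRPC4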
TRPC6 block conf: mouse TRPC6 inhibitor confirmation | shares compounds with TRPC6 inhibitor | HEK293-TRPC6, membrane potential dye, ACh-evoked depolarization | inhibition, % at 10 µM | actives 43% (n = 3,300) | AID 488960;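 active = fluorescence ratio falls more than 5 SD below the full-stimulation control mean, in both duplicate runs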;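 also: integrated fluorescence ratio of peak minus minimum over baseline after agonist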
TRPC6 act conf: confirmation of mouse TRPC6 activators. HEK293-TRPC6 membrane potential dye fluorescence, FDSS. actives 11% (n = 2,800). activation, % at 10 µM. shares compounds with TRPC6 inhibitor;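 active = ratio signal rise beyond 5 SD above unstimulated control wells' mean, seen in both duplicate runs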;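 also: plate controls were buffer EC0 wells for no effect and acetylcholine ECmax response for full effect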
* marks the source's active call; other numbers are inactive results; i = inactive; . = no result shown.

SMILES	TRPC4 agonist	TRPC6 act	TRPC4 potent	TRPC4 inh	TRPC6 inhibitor	HEK293 MPD ctr-2	HEK293 MPD ctr 2-2	TRPC4/MOR mod	TRPC4 ctr inh 2	TRPC6 block conf	TRPC6 act conf	others
Cc1ccc(OCC(O)CN2CCOCC2)cc1 (stereo not drawn)	i	i	i	i	i	.	.	.	.	.	.
O=C1C2CCCCC2C(=O)N1c1ccc(NC2CCN(Cc3ccccc3)CC2)c([N+](=O)[O-])c1 (stereo not drawn)	43*	i	i	i	-6.3*	i	i	14%*	51%*	i	i
c1cc(-c2cc3cc(N4CCOCC4)ccc3o2)cs1	i	i	i	i	i	.	.	.	.	.	.
Cc1ccc(NC(=O)CC(O)(C(F)(F)F)C(F)(F)F)c(Br)c1	i	i	i	i	-6.1*	i	i	i	i	i	.
CC1CN(C(=O)CCC(=O)NCCCN2C(C)CCCC2C)c2ccccc2O1 (stereo not drawn)	i	i	i	i	i	.	.	.	.	.	.
CCN(CC)CCCNc1oc(-c2cccc(Cl)c2)nc1C#N	i	i	i	i	-6.1*	i	i	i	34%*	54%*	i
CCC(C)NC(=O)CSc1nnc(-c2cc(-c3cccs3)nc3ccccc23)o1 (stereo not drawn)	i	i	i	i	i	.	.	.	.	.	.
C=CCC1(N(C(C)=O)c2ccccc2)CCCCC1	i	i	i	i	i	.	.	.	.	.	.
O=C(Cc1ccc(F)cc1)NCc1cccnc1	i	i	i	i	i	.	.	.	.	.	.
CCN1CCCC1CNC(=O)c1ccc(Sc2ccc(F)cc2)c([N+](=O)[O-])c1 (stereo not drawn)	i	i	i	i	-8.2*	i	i	i	56%*	52%*	i
CCN(CC)CC(=O)N1c2ccccc2Sc2ccc(Cl)cc21	i	i	i	i	-8.2*	.	.	.	.	i	.	TRPC4 sel inh 2=i;TRPC4 spec=6.0%*;HEK293 MPD ctr 2-1=i;HEK293 MPD ctr-1=7.4%*
CCNC(=O)c1cc2c(=O)n3cccc(C)c3nc2n(CCc2ccccc2)c1=N	i	i	i	i	-7.4*	-141%*	74%*	-28%*	48%*	63%*	i
COc1ccc(C2C3=C(CC(C)(C)CC3=O)Oc3ncn(Cc4ccco4)c(=N)c32)cc1 (stereo not drawn)	i	i	i	i	-6*	110%*	i	i	44%*	i	.
N#C/C(=C\c1ccc(N2CCOCC2)o1)c1ccccc1	i	18*	i	i	i	448%*	i	89%*	i	i	166%*
Cc1ccc(CNC(=O)C2CCCCN2S(=O)(=O)c2ccccc2)cc1 (stereo not drawn)	i	i	i	i	i	.	.	.	.	.	.
COc1cc(C(=O)O[C@H]2CC(C)=CC[C@@]3(C)CC[C@@](O)(C(C)C)[C@H]23)ccc1O	i	i	i	i	i	.	.	.	.	.	.
COC(=O)c1ccccc1NC(=O)CN1CCc2ccccc2C1	i	i	i	i	i	.	.	.	.	.	.
O/C(=C\c1nc2ccccc2nc1/C=C(\O)c1ccccc1)c1ccccc1	i	13*	i	i	i	268%*	i	i	i	i	i
CC[N+](C)(CC)CCC/C(=N/O)C(O)(c1ccccc1)c1ccccc1	i	i	i	i	-8.5*	.	.	.	.	71%*	i	TRPC4 sel inh 2=i;TRPC4 spec=i;HEK293 MPD ctr 2-1=3.5%*;HEK293 MPD ctr-1=i
O=C(NCCCN1CCCC1)c1cc2c(Cl)nc3ccccc3c2s1	i	i	i	i	-6.6*	i	i	i	35%*	i	i
Cc1ccc2[nH]c(=O)c(-c3noc(CC(C)C)n3)cc2c1	i	i	i	i	i	.	.	.	.	.	.
O=C(Nc1ccc(F)c(Cl)c1)C1CC(=O)N(Cc2ccccc2)C1 (stereo not drawn)	i	i	i	i	-6.1*	i	i	-8.5%*	i	i	i
CN1/C(=C\C=O)C(C)(C)c2ccccc21	i	i	i	i	i	.	.	.	.	.	.
COc1cc2c(cc1O)CC[n+]1cc3c(OC)c(OC)ccc3cc1-2	i	i	i	i	-7.4*	.	.	.	.	i	i	TRPC4 sel inh 2=i;TRPC4 spec=-9.5%*;HEK293 MPD ctr 2-1=-66%*;HEK293 MPD ctr-1=i
CCN1C(=O)/C(=C/C=C2\C=CN(CC)c3ccccc32)SC1=S	i	i	i	i	-6.1*	i	i	-27%*	80%*	i	i
Cc1ccc2nc(N=C(N)N)nc(C)c2c1	i	i	i	i	-9.4*	-196%*	i	-36%*	64%*	37%*	i
Clc1ccc(OCCCn2cncn2)cc1Cl	i	i	i	i	i	.	.	.	.	.	.
COc1cccc(CC(=O)NC2CCCN(Cc3ccccc3F)C2)c1 (stereo not drawn)	i	i	i	i	i	.	.	.	.	.	.
CC1CCN(CC(O)CN2c3ccccc3Sc3ccccc32)CC1 (stereo not drawn)	i	i	i	i	-6.7*	.	.	.	.	i	i	TRPC4 sel inh 2=66%*;TRPC4 spec=1.4%*;HEK293 MPD ctr 2-1=i;HEK293 MPD ctr-1=i
